According to ChEMBL document CHEMBL4190318 (Eur J Med Chem, 2017):
Active and inactive are the calls of the source. No cut-off for these calls is given here.

T1: N-acylethanolamine-hydrolyzing acid amidase (Rattus norvegicus, UniProt Q5KTC7)
T1 sequence (Q5KTC7 whole entry): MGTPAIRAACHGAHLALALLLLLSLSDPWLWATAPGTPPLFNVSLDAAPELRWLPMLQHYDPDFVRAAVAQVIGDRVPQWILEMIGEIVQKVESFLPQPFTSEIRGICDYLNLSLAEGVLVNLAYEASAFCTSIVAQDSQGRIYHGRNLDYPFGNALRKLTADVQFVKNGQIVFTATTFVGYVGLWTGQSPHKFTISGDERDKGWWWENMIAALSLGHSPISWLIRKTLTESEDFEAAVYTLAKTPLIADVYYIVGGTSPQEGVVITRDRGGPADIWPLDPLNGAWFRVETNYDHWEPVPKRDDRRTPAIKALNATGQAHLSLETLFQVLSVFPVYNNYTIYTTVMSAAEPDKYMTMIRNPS

T2: Acid ceramidase (Rattus norvegicus) (UniProt Q6P7S1)
T2 sequence (whole entry): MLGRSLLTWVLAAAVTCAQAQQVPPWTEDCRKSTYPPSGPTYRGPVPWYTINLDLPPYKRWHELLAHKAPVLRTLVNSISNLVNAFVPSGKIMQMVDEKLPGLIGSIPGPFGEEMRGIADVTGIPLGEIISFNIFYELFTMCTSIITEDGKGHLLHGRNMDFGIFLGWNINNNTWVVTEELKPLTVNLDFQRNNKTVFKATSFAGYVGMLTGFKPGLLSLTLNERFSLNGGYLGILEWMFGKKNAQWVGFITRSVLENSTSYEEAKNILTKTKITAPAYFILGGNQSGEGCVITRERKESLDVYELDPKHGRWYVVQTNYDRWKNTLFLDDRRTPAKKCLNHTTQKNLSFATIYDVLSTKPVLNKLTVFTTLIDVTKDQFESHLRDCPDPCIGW

T3: N-acylethanolamine-hydrolyzing acid amidase (Rattus norvegicus) (UniProt Q5KTC7)
T3 sequence (whole entry): T1 sequence (Q5KTC7 whole entry)

B1: N-acylethanolamine-hydrolyzing acid amidase (Rattus norvegicus), Q5KTC7 (protein)
chain: T1 sequence (Q5KTC7 whole entry)

target: T1, N-acylethanolamine-hydrolyzing acid amidase; test: Inhibition of rat NAAA expressed in HEK293 cells using heptadecenoylethanolamide as substrate after 30 mins by HPLC-MS/MS analysis
Outline: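 Rat NAAA activity measured against heptadecenoylethanolamide (C17:1 FAE) substrate, with hydrolysis products quantified by LC-MS. IC50 derived by nonlinear regression of concentration-response curves. Runs done in triplicate (n = 3); mean ± SD of three independent experiments.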

| IC50 | Molecule |
| --- | --- |
| > 20 µM | Cc1ccc(CCCCCC(=O)N2CCOC2=O)cc1C |
| 4.6 µM | O=C(CCCCCc1ccc(Cl)cc1)N1CCOC1=O |
| 0.026 µM | O=C(CCCCCc1ccc(F)c(Cl)c1)N1CCOC1=O |
| 16.3 µM | COc1cccc(CCCCCC(=O)N2CCOC2=O)c1 |
| > 20 µM | COc1ccc(CCCCCC(=O)N2CCOC2=O)cc1 |
| > 20 µM | Cc1ccccc1CCCCCC(=O)N1CCOC1=O |
| 8.64 µM | O=C(CCCCCc1cccc(O)c1)N1CCOC1=O |
| 7.74 µM | O=C1OCCN1C(=O)c1ccc(Oc2cccc(Cl)c2)cc1 |
| > 20 µM | CSc1ccc(CCCCCC(=O)N2CCOC2=O)cc1 |
| 0.058 µM | O=C(CCCCCc1cccc(C(F)(F)F)c1)N1CCOC1=O |
| > 20 µM | NC(=O)c1cccc(CCCCCC(=O)N2CCOC2=O)c1 |
| 1.34 µM | CCCCOc1ccc(C(=O)N2CCOC2=O)cc1 |
| > 20 µM | O=C(CCCCCc1ccccc1Cl)N1CCOC1=O |
| 0.64 µM | CCCCCCOc1ccc(C(=O)N2CCOC2=O)cc1 |
| > 20 µM | O=C(O)c1cccc(CCCCCC(=O)N2CCOC2=O)c1 |
| > 20 µM | O=C(CCCCCc1ccc(O)c(Cl)c1)N1CCOC1=O |
| 6.4 µM | Cc1ccc(Oc2ccc(C(=O)N3CCOC3=O)cc2)cc1 |
| 0.12 µM | O=C1OCCN1C(=O)c1ccc(OC2CCCC2)cc1 |
| > 20 µM | Nc1cccc(CCCCCC(=O)N2CCOC2=O)c1 |

| IC50 | Molecule |
| --- | --- |
| > 20 µM | O=C(CCCCCc1ccccc1O)N1CCOC1=O |
| 12.8 µM | CSc1cccc(CCCCCC(=O)N2CCOC2=O)c1 |
| 0.48 µM | CCC(CC)Oc1ccc(C(=O)N2CCOC2=O)cc1 |
| > 20 µM | O=C1OCCN1C(=O)c1ccc(Oc2ccc(O)cc2)cc1 |
| 0.16 µM | O=C(CCCCCc1ccc(O)c(F)c1)N1CCOC1=O |
| 0.092 µM | O=C1OCCN1C(=O)c1ccc(OC2CCCCC2)cc1 |
| > 20 µM | O=C(CCCCCc1ccc(I)cc1)N1CCOC1=O |
| 8.51 µM | O=C(CCCCCc1ccc(Br)cc1)N1CCOC1=O |
| 0.19 µM | O=C(CCCCCc1ccc(CO)cc1)N1CCOC1=O |
| 0.43 µM | O=C(CCCCCc1cccc(Br)c1)N1CCOC1=O |
| > 20 µM | NC(=O)c1ccc(CCCCCC(=O)N2CCOC2=O)cc1 |
| > 20 µM | O=C(O)c1ccc(CCCCCC(=O)N2CCOC2=O)cc1 |
| 3.12 µM | O=C(CCCCCc1cccc(I)c1)N1CCOC1=O |
| 0.33 µM | O=C1OCCN1C(=O)c1ccc(OC2CCOCC2)cc1 |
| 1.04 µM | O=C(CCCCCc1ccc(C(F)(F)F)cc1)N1CCOC1=O |
| > 20 µM | O=C(CCCCCc1cccc(CO)c1)N1CCOC1=O |
| 0.21 µM | O=C1OCCN1C(=O)c1ccc(OC2CCC(O)CC2)cc1 (stereo unspecified) |
| 5.21 µM | Cc1cccc(Oc2ccc(C(=O)N3CCOC3=O)cc2)c1 |
| 15.7 µM | Nc1ccc(CCCCCC(=O)N2CCOC2=O)cc1 |

target: T2, Acid ceramidase (Rattus norvegicus); test: Inhibition of rat acid ceramidase expressed in HEK293 cells assessed as remaining activity at 20 uM using N-lauroylceramide as substrate after 30 mins by LC-MS analysis (reference value: 100 +/- 21.4 %); format: cell-based

| Activity | Molecule |
| --- | --- |
| 95.1% | O=C(CCCCCc1ccc(O)cc1)N1CCOC1=O |
| 90.6% | O=C(CCCCCc1ccccc1)N1CCOC1=O |
| 81.7% | O=C1OCCN1C(=O)c1ccc(OC2CCCCC2)cc1 |
| 85.3% | O=C(CCCCCc1cccc(Cl)c1)N1CCOC1=O |

target: T3, N-acylethanolamine-hydrolyzing acid amidase (Rattus norvegicus); test: Inhibition of rat NAAA expressed in HEK293 cells at 50 to 250 nM using heptadecenoylethanolamide as substrate after 30 mins in presence of covalent beta-lactone NAAA inhibitor ARN077 by Yonetani-Theorell plot analysis

| inhibition | Molecule |
| --- | --- |
| Active | O=C(CCCCCc1cccc(Cl)c1)N1CCOC1=O |

target: T3, N-acylethanolamine-hydrolyzing acid amidase (Rattus norvegicus); test: Inhibition of rat NAAA expressed in HEK293 cells at 50 to 250 nM using heptadecenoylethanolamide as substrate after 30 mins in presence of non-covalent competitive NAAA inhibitor E8 by Yonetani-Theorell plot analysis; format: cell-based

| inhibition | Molecule |
| --- | --- |
| Active | O=C(CCCCCc1cccc(Cl)c1)N1CCOC1=O |

target: T3, N-acylethanolamine-hydrolyzing acid amidase (Rattus norvegicus); test: Reversible inhibition of rat NAAA expressed in HEK293 cells at 10 fold IC50 preincubated for 10 mins followed by 100 fold dilution using heptadecenoylethanolamide as substrate by HPLC-MS/MS analysis; format: cell-based

| inhibition | Molecule |
| --- | --- |
| Active | O=C(CCCCCc1cccc(Cl)c1)N1CCOC1=O |

compound: O=C(CCCCCc1ccc(Cl)cc1)N1CCOC1=O; test: (§1) Inhibition of rat NAAA expressed in HEK293 cells assessed as enzyme Vmax per mg protein in presence of varying concentration of heptadecenoylethanolamide substrate after 30 mins by Michaelis-Menten plot analysis (reference value: 9383 +/- 937 nmol/min); format: cell-based

| Molecule | Vmax |
| --- | --- |
| B1 | 9900 nmol/min/mg |

compound: O=C(CCCCCc1cccc(Cl)c1)N1CCOC1=O; test: as §1; format: cell-based

| Molecule | Vmax |
| --- | --- |
| B1 | 2790 nmol/min/mg |

compound: O=C(CCCCCc1ccc(Cl)cc1)N1CCOC1=O; test: (§2) Inhibition of rat NAAA expressed in HEK293 cells assessed as Km for substrate in presence of varying concentration of heptadecenoylethanolamide substrate after 30 mins by Michaelis-Menten plot analysis (reference value: 1395 +/- 260 microM); format: cell-based

| Molecule | Km |
| --- | --- |
| B1 | 1670 µM |

compound: O=C(CCCCCc1cccc(Cl)c1)N1CCOC1=O; test: as §2; format: cell-based

| Molecule | Km |
| --- | --- |
| B1 | 1280 µM |

target: N-acylethanolamine acid amidase (Rattus norvegicus); test: Inhibition of rat N-acylethanolamine acid amidase expressed in HEK293 cells using heptadecenoylethanolamide as substrate after 30 mins by LC-MS analysis

| IC50 | Molecule |
| --- | --- |
| 0.27 µM | O=C(CCCCCc1ccccc1)N1CCOC1=O |
| 0.092 µM | O=C1OCCN1C(=O)c1ccc(OC2CCCCC2)cc1 |
